Assay results reported in PMC5940269 (The Journal of Experimental Medicine, 2018).
pIC50: −log10 of the molar value. Where two headings read alike, the source gives them in different places.

Experiments:
SCW-induced arthritis = experiment: Streptococcal cell wall; type: in vivo, rat; conditions: for paw swelling: oral gavage 2×/day from day 9, CDD-450 5 or 10 mg/kg, CDD-110 1.5 mg/kg
How it was run: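 Adult female Lewis rats (180 g) received SCW preparation i.p. at 15 mg/kg, and acute paw edema was tracked on days 2–8. Paw volume was measured by plethysmometer every other day to day 21, and hind paws were scanned by µCT at day 21.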

WT or NOMID BMMs = experiment: mRNA stability; type: cell-based, mouse; conditions: LPS 3 h then 1 µg/ml actinomycin D plus inhibitor
How it was run: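 WT and NOMID BMMs were stimulated with 100 ng/ml LPS for 3 h, then exposed simultaneously to 1 µg/ml actinomycin D and test compound, MK2 inhibitor or IKK2 inhibitor. Cells were lysed at 0, 2, 4 or 6 h. After RNA extraction and reverse transcription, SYBR green qPCR tracked decay of IL-1β, IL-6, NLRP3 and TNF-α mRNA. Triplicates, ≥3 independent experiments.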

MK2 phosphorylation = experiment: Western blot of LPS-stimulated MK2 phosphorylation in BMMs; type: cell-based, mouse; conditions: 10 µM CDD-450, 100 ng/ml LPS, WT BMMs
p38α–PRAK = p38α–PRAK (Homo sapiens, UniProt Q16539); experiment: p38α–MK2 and p38α–PRAK assays; type: biochemical
Chain of p38α–PRAK (Q16539 whole entry): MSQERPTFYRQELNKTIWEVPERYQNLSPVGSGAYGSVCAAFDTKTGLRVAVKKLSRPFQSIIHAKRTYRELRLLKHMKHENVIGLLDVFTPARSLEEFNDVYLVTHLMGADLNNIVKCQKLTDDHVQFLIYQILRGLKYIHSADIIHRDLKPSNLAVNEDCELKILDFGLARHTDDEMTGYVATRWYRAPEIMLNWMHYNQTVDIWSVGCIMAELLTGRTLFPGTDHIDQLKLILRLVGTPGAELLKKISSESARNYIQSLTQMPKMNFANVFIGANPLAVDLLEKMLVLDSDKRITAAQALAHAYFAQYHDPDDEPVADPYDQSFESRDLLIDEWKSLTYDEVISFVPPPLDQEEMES
Chain of p38α–PRAK (Q8IW41 whole entry partner): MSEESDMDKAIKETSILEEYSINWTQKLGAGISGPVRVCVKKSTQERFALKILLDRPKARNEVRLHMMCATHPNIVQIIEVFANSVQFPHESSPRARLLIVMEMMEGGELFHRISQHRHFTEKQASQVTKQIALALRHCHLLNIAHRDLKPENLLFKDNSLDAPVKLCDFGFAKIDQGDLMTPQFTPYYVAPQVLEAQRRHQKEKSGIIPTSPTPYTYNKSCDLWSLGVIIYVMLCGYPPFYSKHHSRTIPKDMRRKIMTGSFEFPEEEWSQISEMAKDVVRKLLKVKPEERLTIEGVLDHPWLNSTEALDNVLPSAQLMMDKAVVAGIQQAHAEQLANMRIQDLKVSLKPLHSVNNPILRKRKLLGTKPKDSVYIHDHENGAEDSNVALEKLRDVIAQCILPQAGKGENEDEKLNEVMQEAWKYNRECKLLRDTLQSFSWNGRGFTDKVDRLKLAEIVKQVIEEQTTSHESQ

193 kinases = experiment: Kinase selectivity across the human kinome; type: biochemical; conditions: CDD-450 tested at 5 µM
[1] = test system: human PBMC from CAPS patients and healthy control; experiment: IL-1β production and mRNA stability in human PBMC; type: cell-based
How it was run: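 Human PBMC from a CAPS patient or healthy control. For secretion, cells were cultured 16 h at 32°C or 37°C with DMSO or test compound, or with 100 ng/ml LPS for 16 h at 37°C, and IL-1β in conditioned media was measured by ELISA. For mRNA stability, cells got 10 ng/ml LPS for 3 h, then 1 µg/ml actinomycin D plus inhibitor, were lysed at 0–6 h and analysed by SYBR qPCR. Triplicates, ≥2 independent experiments.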

U937 cells = experiment: LPS-stimulated phosphorylation of signaling proteins in U937 cells; type: cell-based, human
How it was run: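 U937 cells were differentiated into macrophages with 20 ng/ml PMA for 24 h. They were pretreated 1 h with vehicle (0.5% DMSO final) or test compound, then stimulated with 100 ng/ml LPS. Phosphorylation of signalling proteins was assessed by Western blotting, ELISA or MesoScale kits.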

NOMID^c mice = experiment: NOMID^c mice; type: in vivo; conditions: CDD-450 chow
How it was run: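 Nlrp3fl(D301N)/+;Cre-ERTM mice (C57BL/6) were given tamoxifen i.p., 75 mg/kg every other day, three times weekly for 2 wk; Cre-ERTM littermates were controls. Three-month-old mice received normal or compound chow from 3 d before tamoxifen. Body weight (10–11/group) and survival (12–13/group) were scored every 2–3 d. Endpoint was 4 wk later: decalcified 5-µm bone sections were TRAP-stained and osteoclasts counted on trabecular and cortical surfaces (4–6 mice/group).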

WT BMMs = experiment: Osteoclast formation in vitro induced by RANKL; type: cell-based, mouse; conditions: 50 ng/ml RANKL for 4 d
How it was run: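 WT BMMs were plated at 5 × 10^3/well in 1:50 CMG supernatant plus RANKL with DMSO or test compound for 4 d, medium changed every other day, at 37°C, 5% CO2. Cells were fixed 10 min in 3.7% formaldehyde/0.1% Triton X-100, then TRAP-stained 30 min at room temperature. TRAP+ cells with ≥3 nuclei were scored as osteoclasts. Triplicates, ≥3 independent experiments.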

Pharmacokinetics = experiment: Pharmacokinetics; parameters: species or system mice, rats, and dogs; conditions: in vivo
[2] = test system: NLRP3 inflammasome / caspase-1; experiment: Microscopic analysis of active caspase-1; type: cell-based, mouse; conditions: LPS-primed cells, 15 µM nigericin with 10 µM CDD-450, 30 min
How it was run: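 BMMs were plated at 5 × 10^4/well for 24 h, primed with 100 ng/ml LPS for 3 h, then treated 30 min with 10 µM test compound and/or 15 µM nigericin. Active caspase-1 was labelled with FLICA FAM-YVAD-FMK (30 min, 37°C). Cells were washed, fixed in 10% buffered formalin and DAPI-counterstained, then imaged by fluorescence microscopy with image analysis.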

[3] = test system: LPS-induced production of TNF-α, IL-1β and IL-6; experiment: LPS-induced cytokine production in various in vitro systems and animal models; type: cell-based
How it was run: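 U937 premonocytic cells, grown in RPMI 1640 with 10% FBS, were differentiated with 20 ng/ml PMA for 24 h. They were pretreated with vehicle or test compound, then stimulated with 100 ng/ml LPS for 4 h. TNF-α, IL-1β and IL-6 were measured in conditioned media.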

WT and NOMID BMMs = experiment: IL-1β secretion by LPS-primed BMMs; type: cell-based, mouse; conditions: 100 ng/ml LPS 3 h; WT cells plus 15 µM nigericin 30 min
How it was run: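 BMMs were derived over ~5 d in 1:10 CMG 14-12 supernatant (M-CSF source), plated at 10^4/well and kept 24 h. They were pretreated 1 h with vehicle (0.5% DMSO final), test compound or IKK2 inhibitor, then given 100 ng/ml LPS for 3 h without a media change. WT cells then received 15 µM nigericin for 30 min. IL-1β in conditioned media was measured by ELISA; triplicates, ≥3 independent experiments.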

[4] = test system: WT and NOMID bone marrow macrophages (BMMs); experiment: qPCR/Western analysis of LPS-induced expression in BMMs; type: cell-based, mouse; conditions: for IL-18 expression: in vitro
How it was run: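 WT and NOMID BMMs were preincubated 1 h with test compound or IKK2 inhibitor (0.5% DMSO final), then given 100 ng/ml LPS for 3 or 8 h. Transcripts were measured by SYBR green qPCR after RNA extraction and reverse transcription. Protein (NLRP3, pro-caspase-1) was measured by Western blot of RIPA lysates. Triplicates, ≥3 independent experiments.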

[5] = In vivo tolerability, 14 consecutive days oral gavage; conditions: rat
[6] = test system: LPS-induced TNF-α expression; experiment: LPS-induced TNF-α production in mice fed inhibitor chow; type: in vivo; conditions: CDD-450 chow 1,000 ppm; LPS 0.025 mg/kg for 1 h
How it was run: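 Eight-week-old WT female mice (six/group) were fed normal chow or inhibitor chow (1,000 or 516 ppm). At the indicated weeks they were challenged i.v. with Salmonella typhosa LPS, 0.025 mg/kg in saline. Blood was collected by cardiac puncture 60 min later, and serum TNF-α was measured by ELISA.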

p38β = p38β (Homo sapiens, UniProt Q15759); experiment: Kinase selectivity, p38β; type: biochemical; conditions: CDD-450 tested at 5 µM
Chain of p38β (Q15759 whole entry): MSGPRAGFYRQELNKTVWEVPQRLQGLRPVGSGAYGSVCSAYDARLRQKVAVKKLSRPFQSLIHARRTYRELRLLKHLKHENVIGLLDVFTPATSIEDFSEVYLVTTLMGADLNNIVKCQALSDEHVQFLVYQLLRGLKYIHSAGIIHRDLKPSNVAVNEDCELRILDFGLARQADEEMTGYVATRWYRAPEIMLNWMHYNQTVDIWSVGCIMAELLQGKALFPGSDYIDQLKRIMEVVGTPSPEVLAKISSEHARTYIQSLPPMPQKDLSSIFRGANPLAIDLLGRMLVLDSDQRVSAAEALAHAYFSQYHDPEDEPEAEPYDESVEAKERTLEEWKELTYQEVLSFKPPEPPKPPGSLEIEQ

cardiac hERG channel = cardiac hERG channel (Homo sapiens, UniProt Q12809); experiment: hERG channel inhibition
Chain of cardiac hERG channel (Q12809 whole entry): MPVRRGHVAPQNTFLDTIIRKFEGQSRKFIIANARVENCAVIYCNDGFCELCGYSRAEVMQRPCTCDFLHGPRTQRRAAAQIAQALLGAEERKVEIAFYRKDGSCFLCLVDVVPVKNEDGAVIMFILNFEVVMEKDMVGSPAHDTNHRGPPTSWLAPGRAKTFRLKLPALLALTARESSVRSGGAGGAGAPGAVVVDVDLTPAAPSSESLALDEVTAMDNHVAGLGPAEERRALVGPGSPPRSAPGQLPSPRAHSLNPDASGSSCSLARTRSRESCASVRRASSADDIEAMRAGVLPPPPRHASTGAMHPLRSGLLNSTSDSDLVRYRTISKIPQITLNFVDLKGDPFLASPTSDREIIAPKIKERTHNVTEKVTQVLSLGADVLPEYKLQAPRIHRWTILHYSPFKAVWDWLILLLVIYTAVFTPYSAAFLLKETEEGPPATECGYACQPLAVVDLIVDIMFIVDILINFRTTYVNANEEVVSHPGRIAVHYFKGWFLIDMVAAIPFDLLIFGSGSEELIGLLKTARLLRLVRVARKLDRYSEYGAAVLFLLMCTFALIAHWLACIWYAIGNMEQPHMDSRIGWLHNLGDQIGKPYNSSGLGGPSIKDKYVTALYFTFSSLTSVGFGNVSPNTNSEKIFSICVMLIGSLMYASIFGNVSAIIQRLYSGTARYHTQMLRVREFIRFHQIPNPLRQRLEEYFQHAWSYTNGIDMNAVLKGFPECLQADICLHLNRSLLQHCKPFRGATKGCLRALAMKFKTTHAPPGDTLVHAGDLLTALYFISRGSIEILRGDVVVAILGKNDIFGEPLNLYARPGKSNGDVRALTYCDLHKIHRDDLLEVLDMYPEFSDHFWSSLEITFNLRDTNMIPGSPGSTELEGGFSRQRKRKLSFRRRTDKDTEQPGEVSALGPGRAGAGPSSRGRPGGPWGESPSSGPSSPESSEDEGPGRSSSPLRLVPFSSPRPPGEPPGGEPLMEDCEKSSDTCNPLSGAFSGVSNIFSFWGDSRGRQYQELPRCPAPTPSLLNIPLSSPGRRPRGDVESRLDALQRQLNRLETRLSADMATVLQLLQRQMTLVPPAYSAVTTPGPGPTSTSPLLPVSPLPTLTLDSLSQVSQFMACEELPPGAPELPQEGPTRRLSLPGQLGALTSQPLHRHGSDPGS

[7] = Body weight of WT mice on CDD-450 chow; type: in vivo
[8] = Cytotoxicity at efficacious concentrations; type: cell-based; conditions: efficacious concentrations tested in this study; not depicted
p38α–ATF2 = experiment: p38α–MK2 and p38α–ATF2 assays; type: biochemical
RA synovial fibroblasts = experiment: IL-1β-induced responses in synovial fibroblasts from an RA patient; type: cell-based, human
How it was run: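 Synovial fibroblasts from an RA patient were preincubated 1 h with inhibitors, then given 10 ng/ml IL-1β for 3 h, with transcripts measured by qPCR. For mRNA stability, IL-1β was added for 3 h, then 1 µg/ml actinomycin D plus test compound or IKK2 inhibitor, with cells lysed at 0, 2, 4 or 6 h. For p-MK2 (Thr334) Western blot, cells had 1 h preincubation with 10 µM test compound before IL-1β. Triplicates, ≥2 independent experiments.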

p38α–MK2 complex = experiment: Surface plasmon resonance analysis of p38α binding to immobilized MK2; conditions: 10 nM p38α, immobilized GST-MK2
[9] = 100 ng/ml LPS, inhibitor preincubated 1 h
[10] = 10 ng/ml IL-1β 3 h then actinomycin D

CNC(=O)c1ccc(C)c(-n2c(C)cc(OCc3ccc(F)cc3F)c(Br)c2=O)c1 [CDD-110, reference compound]
paw swelling (SCW-induced arthritis): inhibited

Cc1ccc(-c2ccc3c(ccc4sc5c(c43)NC[C@@H](C)NC5=O)n2)cn1 [PF-3644022, reference compound]
degradation of IL-1β mRNA (WT or NOMID BMMs): promoted the degradation | degradation of TNF-α mRNA (WT or NOMID BMMs): promoted the degradation

Cc1cnc(-c2ccnc(C(C)(C)O)n2)cc1-n1c(C)cc(OCc2ncc(F)cc2F)c(Cl)c1=O [CDD-450]
LPS-stimulated MK2 phosphorylation at 15 and 30 min (MK2 phosphorylation): inhibited | LPS-stimulated MK2 phosphorylation at 180 min (MK2 phosphorylation): little effect | fold more potent in inhibiting p38α–MK2 than p38α–PRAK (p38α–PRAK): at least 700 × | potency differential for inhibiting the 193 kinases tested (193 kinases): > 350 × | IL-1β mRNA instability in human PBMC ([1]; 10 ng/ml LPS 3 h then actinomycin D): promoted | LPS-stimulated IL-1β secretion by healthy control PBMC ([1]; 100 ng/ml LPS 16 h at 37°C): reduced | IL-1β secretion by CAPS PBMC ([1]; 16 h at 32°C, spontaneous): reduced | degradation of TNF-α mRNA induced by LPS in human PBMC ([1]; not depicted): accentuated | LPS activation of the ERK1/2 pathway (U937 cells): no inhibitory effect | LPS activation of the JNK pathway (U937 cells): no inhibitory effect | MK2 phosphorylation induced by LPS (U937 cells): blocked | body weight loss of NOMID^c mice versus untreated NOMID^c mice (NOMID^c mice): lost significantly less body weight | increased number of osteoclasts on trabecular and cortical bone surfaces (NOMID^c mice): prevented | skin lesions and death over the 7-wk period (NOMID^c mice; untreated: ∼35% skin lesions, 20% died): neither occurred | in vitro osteoclast formation induced by RANKL (WT BMMs): inhibited | half-life (Pharmacokinetics): long | volume of distribution (Pharmacokinetics): high | oral bioavailability (Pharmacokinetics; po): high | decay of NLRP3 mRNA (WT or NOMID BMMs): no effect | degradation of IL-1β mRNA (WT or NOMID BMMs): promoted the degradation | degradation of IL-6 mRNA (WT or NOMID BMMs): promoted the degradation | joint destruction, 3D µCT reconstruction (SCW-induced arthritis; 5 mg/kg CDD-450 2×/day): joint protective effects | paw swelling (SCW-induced arthritis): inhibited | bone mineral density (SCW-induced arthritis; µCT at day 21): preserved | nigericin-induced activation of caspase-1 (fluorescent foci) [2]: no effect | pIC50 ([3]; read-out: IC50, LPS-induced production of IL-1β): 8.00 to 9.00 | pIC50 ([3]; read-out: IC50, LPS-induced production of IL-6): ~7.00 | pIC50 ([3]; read-out: IC50, LPS-induced production of TNF-α): 8.00 to 9.00 | IL-1β secretion by LPS-primed WT and NOMID BMMs (WT and NOMID BMMs): inhibited | NLRP3 expression ([4]; 100 ng/ml LPS): no effect | IL-18 expression ([4]; 100 ng/ml LPS): no direct effect | LPS-induced IL-1β mRNA expression [4, 9]: inhibited | LPS-induced IL-6 mRNA expression [4, 9]: inhibited | LPS-induced TNF-α mRNA expression [4, 9]: inhibited | expression of NLRP3 interacting partners ASC, caspase-1 and NEK7 ([4]; not depicted): no effect | well tolerated exposure relative to the predicted Cmax efficacious exposure [5]: > 30 × | persistence of efficacy in blocking LPS-induced TNF-α expression after dosing [6]: up to 4 wk | cross-reactivity on p38β (p38β): crossed over | inhibition of the cardiac hERG channel (cardiac hERG channel): did not inhibit | tolerability of concomitant exposure to CDD-450 chow and tamoxifen ([7]; WT mice): not well tolerated | body weight of WT mice, CDD-450 chow versus normal chow ([7]; no tamoxifen): gained body weight undistinguishably | body weight of WT mice, CDD-450 chow plus tamoxifen, compared with normal chow ([7]; tamoxifen for 2 wk): lost body weight | cytotoxicity [8]: not cytotoxic | fold more potent in inhibiting p38α–MK2 than p38α–ATF2 (p38α–ATF2): at least 700 × | IL-1β mRNA levels induced by IL-1β (RA synovial fibroblasts; 10 ng/ml IL-1β 3 h): decreased | degradation of TNF-α mRNA induced by IL-1β (RA synovial fibroblasts; [10]): accentuated | loss of IL-1β transcripts (RA synovial fibroblasts; [10]): accelerated | MK2 phosphorylation induced by IL-1β (RA synovial fibroblasts; 10 µM CDD-450, 10 ng/ml IL-1β): blocked | stabilization of the p38α–MK2 complex (increased t1/2) relative to p38α–MK2 alone (p38α–MK2 complex): 47.5 ×

CN1CCN(c2cc(C(=O)Nc3ccc4c(c3)-c3c(c(C(N)=O)nn3-c3ccc(F)cc3)CC4)c(Cl)cn2)CC1 [PHA-408, reference compound]
IL-1β secretion by LPS-primed WT and NOMID BMMs (WT and NOMID BMMs): inhibited | NLRP3 expression ([4]; 100 ng/ml LPS): decreased | IL-18 expression ([4]; 100 ng/ml LPS): decreased | LPS-induced IL-1β mRNA expression [4, 9]: inhibited
